Results from different studies.
Lines come from different studies, so protocols differ.
Action: inhibitor
CDK5 with p25: Cyclin-dependent kinase 5, with p25 (CDK5, Homo sapiens, UniProt Q00535)
CDK5 with p35: Cyclin-dependent kinase 5, with p35 (CDK5, Homo sapiens, UniProt Q00535)
CDK5: Cyclin-dependent kinase 5 (CDK5, Homo sapiens, UniProt Q00535)

Structure (SMILES)	target	test	system	conditions	inhibition [%]
COc1cc(-c2cc(-c3ccc(N4CCNCC4)cc3)cnc2C)cc(OC)c1OC	CDK5 with p25	enzyme activity	–	1 µM	3
CN(C)C1CCN(CC#Cc2nn(C3CCCC3)c3nc(NCc4ccccc4)ncc23)C1 (stereo not shown)	CDK5 with p25	enzyme activity, FRET	–	10 µM	3
CNCc1ccc(-c2cc(-c3nc(-c4ccc(S(=O)(=O)C(C)C)cc4)cnc3N)on2)cc1	CDK5 with p35	enzyme activity	–	0.4 µM	0
COc1cc2ncnc(Nc3ccc(Oc4ccccc4)cc3C)c2cc1OC	CDK5 with p35	enzyme activity	–	1 µM	7
CNc1cc(Oc2cc(C(=O)Nc3cc(N4CCN(C)CC4)cc(C(F)(F)F)c3)ccc2C)ncn1	CDK5	target engagement in cells, chemoproteomics	Huh-7	1 µM	-37.2
Cc1ccc(-n2nc(C(C)(C)C)cc2NC(=O)Nc2ccc(OCCN3CCOCC3)c3ccccc23)cc1	CDK5 with p35	enzyme activity	–	10 µM	-26
COc1cc2ncnc(Nc3ccc(Oc4ccccc4)c(C)c3C)c2cc1OC	CDK5 with p25	enzyme activity	–	1 µM	3
CC[C@H](C)[C@H](NC(=O)[C@H](CCC(N)=O)NC(=O)[C@H](CC(C)C)NC(=O)[C@H](CCSC)NC(=O)[C@H](CCCCN)NC(=O)[C@H](CO)NC(=O)[C@H](CO)NC(=O)[C@H](CCSC)NC(=O)[C@H](CC(C)C)NC(=O)[C@H](CC(N)=O)NC(=O)[C@@H](NC(=O)[C@@H](NC(=O)[C@H](CO)NC(=O)[C@H](CC(C)C)NC(=O)[C@H](CS)NC(=O)[C@H](CCCNC(=N)N)NC(=O)[C@H](CC(=O)O)NC(=O)[C@H](Cc1c[nH]c2ccccc12)NC(=O)[C@H](Cc1ccccc1)NC(=O)[C@H](C)NC(=O)[C@H](CCC(=O)O)NC(=O)[C@@H](N)CCCCN)C(C)C)[C@@H](C)CC)C(=O)N[C@@H](CC(N)=O)C(=O)N[C@@H](C)C(=O)O	CDK5 with p25	enzyme activity, radiometric	–	10 µM	13
CCN1CCN(Cc2ccc(NC(=O)c3ccc(C)c(Oc4ccnc5[nH]ccc45)c3)cc2C(F)(F)F)CC1	CDK5	target engagement in cells, chemoproteomics	Huh-7	1 µM	-88.8
CN1CC(Oc2cnc(C#N)cc2-c2ccn3nc(NC(=O)C4CC4)cc3c2)C1	CDK5 with p25	enzyme activity	–	1 µM	4
